Key:
Assay type in all cases: functional
UACC-62 = assay: Cytotoxicity against human UACC62 cells assessed as cell growth at 10 uM after 48 hrs by SRB assay; details: UACC-62, 48 h, read-out: Activity
In short: (§1)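 NCI-60 single-dose screen at 10^-5 M. Adherent lines are grown in RPMI 1640 with 5% FBS and 2 mM L-glutamine, seeded at 5000–40,000 cells/well by doubling time, and preincubated 24 h at 37 °C in 5% CO2. Drug is added from DMSO stock diluted in medium, then 48 h. Cells are fixed in cold TCA (final 10%) for 60 min and stained with 0.4% SRB in 1% acetic acid. Growth is expressed as % of untreated control using time-zero plates.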

SN12C = assay: Cytotoxicity against human SN12C cells assessed as cell growth at 10 uM after 48 hrs by SRB assay; details: read-out: Activity
In short: (§2)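 NCI-60 single-dose screen. Cell lines grown in RPMI 1640 with 5% FBS and 2 mM L-glutamine, plated at 5000–40,000 cells/well according to doubling time, then preincubated 24 h at 37 °C in 5% CO2. Compounds dissolved in DMSO, tested at 10^-5 M for 48 h. Adherent cells fixed with cold TCA (10% final) and stained with 0.4% SRB in 1% acetic acid. Growth expressed as percent of untreated control.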

[1] = Cytotoxicity against human NCI-ADR-RES cells assessed as cell growth at 10 uM after 48 hrs by SRB assay; details: read-out: Activity; in short: as §2
ACHN = assay: Cytotoxicity against human ACHN cells assessed as cell growth at 10 uM after 48 hrs by SRB assay; details: read-out: Activity; in short: as §2
SK-MEL-2 = assay: Cytotoxicity against human SK-MEL-2 cells assessed as cell growth at 10 uM after 48 hrs by SRB assay; details: SK-MEL-2, 48 h, read-out: Activity; in short: as §2
MDA-MB-468 = assay: Cytotoxicity against human MDA-MB-468 cells assessed as cell growth at 10 uM after 48 hrs by SRB assay; details: MDA-MB-468, 48 h, read-out: Activity; in short: as §2
DU-145 = assay: Cytotoxicity against human DU145 cells assessed as cell growth at 10 uM after 48 hrs by SRB assay; details: DU-145, 48 h, read-out: Activity; in short: as §2
SF-539 = assay: Cytotoxicity against human SF539 cells assessed as cell growth at 10 uM after 48 hrs by SRB assay; details: SF-539, 48 h, read-out: Activity; in short: as §2
MDA-MB-435 = assay: Cytotoxicity against human MDA-MB-435 cells assessed as cell growth at 10 uM after 48 hrs by SRB assay; details: MDA-MB-435, 48 h, read-out: Activity; in short: as §2
NCI-H322M = assay: Cytotoxicity against human NCI-H322M cells assessed as cell growth at 10 uM after 48 hrs by SRB assay; details: read-out: Activity; in short: as §2
HOP-92 = assay: Cytotoxicity against human HOP92 cells assessed as cell growth at 10 uM after 48 hrs by SRB assay; details: HOP-92, 48 h, read-out: Activity; in short: as §2
[2] = Cytotoxicity against human Hs578T cells assessed as cell growth at 10 uM after 48 hrs by SRB assay; details: Hs-578T, read-out: Activity; in short: as §2
IGROV-1 = assay: Cytotoxicity against human IGROV1 cells assessed as cell growth at 10 uM after 48 hrs by SRB assay; details: IGROV-1, 48 h, read-out: Activity; in short: as §2
NCI-H460 = assay: Cytotoxicity against human NCI-H460 cells assessed as cell growth at 10 uM after 48 hrs by SRB assay; details: NCI-H460, 48 h, read-out: Activity; in short: as §2
SK-MEL-28 = assay: Cytotoxicity against human SK-MEL-28 cells assessed as cell growth at 10 uM after 48 hrs by SRB assay; details: SK-MEL-28, 48 h, read-out: Activity; in short: as §2
MCF7 = assay: Cytotoxicity against human MCF7 cells assessed as cell growth at 10 uM after 48 hrs by SRB assay; details: MCF7, 48 h, read-out: Activity; in short: as §2
HOP-62 = assay: Cytotoxicity against human HOP62 cells assessed as cell growth at 10 uM after 48 hrs by SRB assay; details: HOP-62, 48 h, read-out: Activity; in short: as §2
HL-60(TB) = assay: Cytotoxicity against human HL-60(TB) cells assessed as cell growth at 10 uM after 48 hrs by SRB assay; details: HL-60, 48 h, read-out: Activity
In short: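 NCI-60 single-dose screen: cells grown in RPMI 1640 with 5% FBS and 2 mM L-glutamine, plated at 5000–40,000 cells/well, preincubated 24 h at 37 °C, 5% CO2. Compound dissolved in DMSO, tested at 10^-5 M for 48 h. Cells TCA-fixed, sulforhodamine B stained. Growth expressed as percent of untreated control, referenced to time-zero plates.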

NCI-H226 = assay: Cytotoxicity against human NCI-H226 cells assessed as cell growth at 10 uM after 48 hrs by SRB assay; details: NCI-H226, 48 h, read-out: Activity; in short: as §2
SNB-75 = assay: Cytotoxicity against human SNB75 cells assessed as cell growth at 10 uM after 48 hrs by SRB assay; details: SNB-75, 48 h, read-out: Activity; in short: as §2
OVCAR-3 = assay: Cytotoxicity against human OVCAR3 cells assessed as cell growth at 10 uM after 48 hrs by SRB assay; details: OVCAR-3, 48 h, read-out: Activity; in short: as §2
M14 = assay: Cytotoxicity against human M14 cells assessed as cell growth at 10 uM after 48 hrs by SRB assay; details: M14, 48 h, read-out: Activity; in short: as §2
RPMI-8226 = assay: Cytotoxicity against human RPMI8226 cells assessed as cell growth at 10 uM after 48 hrs by SRB assay; details: RPMI-8226, 48 h, read-out: Activity; in short: as §2
OVCAR-8 = assay: Cytotoxicity against human OVCAR8 cells assessed as cell growth at 10 uM after 48 hrs by SRB assay; details: OVCAR-8, 48 h, read-out: Activity; in short: as §2
RXF 393 = assay: Cytotoxicity against human RXF393 cells assessed as cell growth at 10 uM after 48 hrs by SRB assay; details: RXF 393, 48 h, read-out: Activity; in short: as §2
CAKI-1 = assay: Cytotoxicity against human CAKI-1 cells assessed as cell growth at 10 uM after 48 hrs by SRB assay; details: CAKI-1, 48 h, read-out: Activity; in short: as §2
SW-620 = assay: Cytotoxicity against human SW620 cells assessed as cell growth at 10 uM after 48 hrs by SRB assay; details: SW-620, 48 h, read-out: Activity; in short: as §1
HCT-15 = assay: Cytotoxicity against human HCT15 cells assessed as cell growth at 10 uM after 48 hrs by SRB assay; details: HCT-15, 48 h, read-out: Activity; in short: as §2

SMILES | growth at 10 µM (UACC-62) | growth at 10 µM (SN12C) | growth at 10 µM [1] | growth at 10 µM (ACHN) | growth at 10 µM (SK-MEL-2) | growth at 10 µM (MDA-MB-468) | growth at 10 µM (DU-145) | growth at 10 µM (SF-539) | growth at 10 µM (MDA-MB-435) | growth at 10 µM (NCI-H322M) | growth at 10 µM (HOP-92) | growth at 10 µM [2] | growth at 10 µM (IGROV-1) | growth at 10 µM (NCI-H460) | growth at 10 µM (SK-MEL-28) | growth at 10 µM (MCF7) | growth at 10 µM (HOP-62) | growth at 10 µM (HL-60(TB)) | growth at 10 µM (NCI-H226) | growth at 10 µM (SNB-75) | further results
Cc1cc(C)n(-c2cn3c(-c4ccccc4)csc3n2)n1 | 89.4% | 96.5% | 95.5% | 83.8% | 97.6% | 102% | 105% | 94% | 96.9% | 91.1% | 86% | 106% | 76.5% | 104% | 102% | 88.7% | 91.4% | 105% | 88.3% | 64.1% | growth at 10 µM (OVCAR-3): 101%; growth at 10 µM (M14): 95.4%; growth at 10 µM (RPMI-8226): 93%; growth at 10 µM (OVCAR-8): 95.9%; growth at 10 µM (RXF 393): 93.4%; growth at 10 µM (CAKI-1): 77.4%; growth at 10 µM (SW-620): 102%; growth at 10 µM (HCT-15): 95%
O=C1CN2C(c3ccc(Cl)cc3)=CSC2=N1 | 88.7% | 94.9% | 102% | 95% | 98.2% | 106% | 102% | 94.8% | 87.8% | 93.8% | 111% | 111% | 95.2% | 106% | 95.7% | 90.9% | 107% | 94.2% | 110% | 75.8% | growth at 10 µM (OVCAR-3): 105%; growth at 10 µM (M14): 97%; growth at 10 µM (RPMI-8226): 89.2%; growth at 10 µM (OVCAR-8): 96%; growth at 10 µM (RXF 393): 111%; growth at 10 µM (CAKI-1): 81.3%; growth at 10 µM (SW-620): 101%; growth at 10 µM (HCT-15): 93.3%
Cc1ccc(-c2csc3nc(N4NC(=O)CC4=O)cn23)cc1 | 91.8% | 104% | 108% | 90.5% | 116% | 106% | 118% | 101% | 90% | 108% | 75.1% | 107% | 105% | 111% | 102% | 93.9% | 105% | 107% | 94.4% | 73.3% | growth at 10 µM (OVCAR-3): 113%; growth at 10 µM (M14): 105%; growth at 10 µM (RPMI-8226): 98.1%; growth at 10 µM (OVCAR-8): 99.3%; growth at 10 µM (RXF 393): 101%; growth at 10 µM (CAKI-1): 90.1%; growth at 10 µM (SW-620): 103%; growth at 10 µM (HCT-15): 100%
O=C1CC(=O)N(c2cn3c(-c4ccccc4)csc3n2)N1 | 85% | 92.2% | 94.3% | 81.5% | 102% | 102% | 106% | 88.2% | 99.9% | 98.1% | 63.5% | 101% | 91.5% | 104% | 96.4% | 85.8% | 85.9% | 120% | 90% | 63.1% | growth at 10 µM (OVCAR-3): 99%; growth at 10 µM (M14): 101%; growth at 10 µM (RPMI-8226): 93%; growth at 10 µM (OVCAR-8): 89.8%; growth at 10 µM (RXF 393): 89.7%; growth at 10 µM (CAKI-1): 75.9%; growth at 10 µM (SW-620): 107%; growth at 10 µM (HCT-15): 91.2%
O=C1CN2C(c3ccccc3)=CSC2=N1 | 90.3% | 91.5% | 99.6% | 97.9% | 114% | 106% | 112% | 97.5% | 95.1% | 116% | 78% | 103% | 104% | 105% | 105% | 88.5% | 93.6% | 114% | 102% | 61% | growth at 10 µM (OVCAR-3): 111%; growth at 10 µM (M14): 99.9%; growth at 10 µM (RPMI-8226): 94.4%; growth at 10 µM (OVCAR-8): 97.9%; growth at 10 µM (RXF 393): 102%; growth at 10 µM (CAKI-1): 78.7%; growth at 10 µM (SW-620): 94.8%; growth at 10 µM (HCT-15): 95.9%
CC1=NN(c2cn3c(-c4ccc(Cl)cc4)csc3n2)C(=O)C1 | 81.9% | 90.9% | 100% | 89.1% | 104% | 97.9% | 105% | 94.7% | 87.4% | 99.8% | 73.6% | 101% | 99.3% | 103% | 96.3% | 93.5% | 97.5% | 92.5% | 95.4% | 65.3% | growth at 10 µM (OVCAR-3): 106%; growth at 10 µM (M14): 96.2%; growth at 10 µM (RPMI-8226): 75.9%; growth at 10 µM (OVCAR-8): 94.2%; growth at 10 µM (RXF 393): 104%; growth at 10 µM (CAKI-1): 79.3%; growth at 10 µM (SW-620): 99.3%; growth at 10 µM (HCT-15): 88.7%
Cc1ccc(-c2csc3nc(-n4nc(C)cc4C)cn23)cc1 | 90.5% | 98.1% | 98.5% | 90.7% | 125% | 112% | 116% | 109% | 94.6% | 96.4% | 78% | 97% | 107% | 102% | 94.8% | 89.7% | 104% | 106% | 94.8% | 85.9% | growth at 10 µM (OVCAR-3): 115%; growth at 10 µM (M14): 104%; growth at 10 µM (RPMI-8226): 90.3%; growth at 10 µM (OVCAR-8): 96%; growth at 10 µM (RXF 393): 105%; growth at 10 µM (CAKI-1): 83.5%; growth at 10 µM (SW-620): 106%; growth at 10 µM (HCT-15): 101%
